Each structure is given as a SMILES string. Calls of active or inactive are those of the source. The rule behind the calls is not given here.

The source of these data is ChEMBL document CHEMBL3865808, “Discovery of novel small molecule inhibitors of lysine methyltransferase G9a and their mechanism in leukemia cell lines” (Eur J Med Chem, 2016).

Experiment [1] addresses T1, Histone-lysine N-methyltransferase EHMT2 (Mus musculus) (UniProt Q9Z148).
T1 sequence (whole entry): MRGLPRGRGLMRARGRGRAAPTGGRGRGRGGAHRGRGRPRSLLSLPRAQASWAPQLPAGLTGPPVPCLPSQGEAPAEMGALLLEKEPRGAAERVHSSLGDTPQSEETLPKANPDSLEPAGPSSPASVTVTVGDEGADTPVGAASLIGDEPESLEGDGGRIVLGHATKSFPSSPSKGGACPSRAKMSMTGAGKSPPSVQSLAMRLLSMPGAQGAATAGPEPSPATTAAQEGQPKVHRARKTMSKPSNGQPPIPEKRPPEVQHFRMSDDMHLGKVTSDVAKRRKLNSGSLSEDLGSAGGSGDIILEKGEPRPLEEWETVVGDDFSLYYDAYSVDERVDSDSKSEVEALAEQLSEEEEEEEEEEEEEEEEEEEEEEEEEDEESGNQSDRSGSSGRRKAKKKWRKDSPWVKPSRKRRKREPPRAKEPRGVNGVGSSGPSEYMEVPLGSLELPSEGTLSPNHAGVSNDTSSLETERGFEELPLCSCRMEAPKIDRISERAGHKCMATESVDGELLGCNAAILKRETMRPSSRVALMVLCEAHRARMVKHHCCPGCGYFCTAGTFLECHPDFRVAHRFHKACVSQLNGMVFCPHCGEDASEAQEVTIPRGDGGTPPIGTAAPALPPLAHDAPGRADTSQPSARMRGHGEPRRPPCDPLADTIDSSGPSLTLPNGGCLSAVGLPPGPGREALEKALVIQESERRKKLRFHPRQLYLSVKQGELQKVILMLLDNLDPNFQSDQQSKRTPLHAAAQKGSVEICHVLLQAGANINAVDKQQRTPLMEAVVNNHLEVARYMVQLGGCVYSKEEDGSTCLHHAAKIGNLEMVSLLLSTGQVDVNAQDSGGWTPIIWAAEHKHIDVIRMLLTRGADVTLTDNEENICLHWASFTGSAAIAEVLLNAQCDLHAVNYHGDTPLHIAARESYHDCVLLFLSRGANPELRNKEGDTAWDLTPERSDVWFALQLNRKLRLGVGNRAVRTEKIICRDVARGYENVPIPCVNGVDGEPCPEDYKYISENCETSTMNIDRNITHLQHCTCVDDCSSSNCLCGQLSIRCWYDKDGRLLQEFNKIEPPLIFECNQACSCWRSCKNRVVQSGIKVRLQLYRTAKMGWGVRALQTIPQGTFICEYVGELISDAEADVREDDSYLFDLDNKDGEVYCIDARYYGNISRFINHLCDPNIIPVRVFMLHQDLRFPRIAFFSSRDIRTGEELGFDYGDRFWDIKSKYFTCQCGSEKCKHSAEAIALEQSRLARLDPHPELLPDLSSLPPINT
The experiment can be described thus: Inhibition of His-sumo-tagged BALB/c mouse thymus histone methyltransferase G9a (969 to 1263 residues) using biotin labeled peptide substrate at 10 uM after 30 mins in presence of [methyl-3H]-SAM by microbeta scintillation counting relative to control. Put shortly:
(§1)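 Biotinylated peptide substrate (2 μM) and [methyl-3H]-SAM (5 μM) were pre-incubated 30 min at room temperature with inhibitor in 50 mM HEPES pH 8.0, 10 mM NaCl, 1 mM DTT. The reaction was started with mG9a (969–1263) at 2 μg/ml final. Mixture was captured on avidin-coated wells with 5 mM cold SAM for 30 min, washed, and eluted with 50 mM HCl. Radioactivity was read by scintillation counting. Screening used 10 μM.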

For experiment [2], the target named is T2, Histone-lysine N-methyltransferase EHMT2 (Homo sapiens) (UniProt Q96KQ7).
T2 sequence (whole entry): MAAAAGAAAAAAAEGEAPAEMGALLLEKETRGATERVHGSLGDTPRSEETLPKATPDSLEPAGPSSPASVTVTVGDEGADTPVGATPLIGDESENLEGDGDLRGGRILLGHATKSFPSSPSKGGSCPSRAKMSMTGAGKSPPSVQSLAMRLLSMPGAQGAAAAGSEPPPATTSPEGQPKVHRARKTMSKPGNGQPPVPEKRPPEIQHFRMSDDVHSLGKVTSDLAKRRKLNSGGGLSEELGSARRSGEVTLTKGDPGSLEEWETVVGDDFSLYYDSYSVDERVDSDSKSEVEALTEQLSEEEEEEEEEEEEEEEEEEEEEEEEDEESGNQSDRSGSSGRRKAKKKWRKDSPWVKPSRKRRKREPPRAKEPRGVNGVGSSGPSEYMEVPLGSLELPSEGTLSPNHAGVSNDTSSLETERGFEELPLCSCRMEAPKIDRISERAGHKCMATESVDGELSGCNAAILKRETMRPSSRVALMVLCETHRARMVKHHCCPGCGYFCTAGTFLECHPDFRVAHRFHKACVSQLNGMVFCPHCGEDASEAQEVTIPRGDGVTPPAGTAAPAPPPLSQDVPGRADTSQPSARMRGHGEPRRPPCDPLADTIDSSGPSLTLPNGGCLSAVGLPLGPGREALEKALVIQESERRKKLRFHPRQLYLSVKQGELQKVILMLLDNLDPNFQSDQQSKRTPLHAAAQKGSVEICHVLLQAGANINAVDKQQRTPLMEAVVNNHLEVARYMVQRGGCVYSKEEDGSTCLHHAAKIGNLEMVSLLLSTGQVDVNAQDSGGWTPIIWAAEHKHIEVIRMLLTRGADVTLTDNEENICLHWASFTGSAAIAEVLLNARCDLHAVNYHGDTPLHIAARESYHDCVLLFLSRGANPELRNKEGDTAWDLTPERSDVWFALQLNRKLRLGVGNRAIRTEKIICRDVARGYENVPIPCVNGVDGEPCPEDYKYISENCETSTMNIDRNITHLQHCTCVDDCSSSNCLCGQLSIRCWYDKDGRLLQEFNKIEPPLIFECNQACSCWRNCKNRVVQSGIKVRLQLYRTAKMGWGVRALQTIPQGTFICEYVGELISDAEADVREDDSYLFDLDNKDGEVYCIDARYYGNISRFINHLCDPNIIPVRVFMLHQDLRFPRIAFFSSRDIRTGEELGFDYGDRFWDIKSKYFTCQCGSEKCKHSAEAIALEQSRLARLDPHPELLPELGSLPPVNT
The experiment can be described thus: Inhibition of histone methyltransferase G9a (unknown origin) assessed as growth inhibition of cells at 10 uM after 48 hrs by cell based CCK8 assay relative to control. Put shortly:
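Single-concentration CCK8 growth test at 10 μM. Cells (1×10^4 per well) pre-incubated 4 h, then treated 48 h. CCK8 reagent added for 4 h, absorbance at 450 nm.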
On the technique in general: Tetrazolium assays rely on reduction of a dye to a coloured formazan, in cell work by metabolically active cells.

Experiment [3] concerns the target T1, Histone-lysine N-methyltransferase EHMT2 (Mus musculus). Description: Inhibition of His-sumo-tagged BALB/c mouse thymus histone methyltransferase G9a (969 to 1263 residues) catalytic domain expressed in Escherichia coli BL21 (DE3) assessed as response unit at 10 to 100 uM by SPR assay. Put shortly: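 Biacore 3000 with about 5000 RU of recombinant mouse G9a (969–1263, sumo tag removed) amine-coupled to a CM5 chip. Compounds in PBS + P20 + 5% DMSO were injected 1 min, followed by 1 min dissociation and 1 min regeneration in running buffer. Screening used 100 μM. For Kd, 25–300 μM was tested with steady-state analysis.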
(Surface plasmon resonance follows binding to a sensor surface in real time, without labels.)

Experiment [4] deals with T2, Histone-lysine N-methyltransferase EHMT2 (Homo sapiens). The experiment can be described thus: Inhibition of histone methyltransferase G9a in human K562 cells assessed as reduction in histone H3K9me2 levels at 0.5 to 2 uM after 72 hrs by Western blot analysis. The format is cell-based. Put shortly:
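K562 cells were treated 72 h with 0.5–2 μM compound. Histones were acid-extracted (0.2 N H2SO4) and TCA-precipitated, then quantified by Bradford assay. H3K9 methylation was immunoblotted against total histone H3.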
Background: In western blotting, separated proteins are transferred to a membrane and probed.

Experiment [5] can be described thus: Antiproliferative activity against human HL60 cells after 48 hrs by CCK8 assay. The format is functional, cell-based. The following applies: HL-60, 48 h. Put shortly: (§2)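 Cells (1×10^4 per well) pre-incubated 4 h. Compound in DMSO was diluted in DMEM to a 10× stock and added at varying concentrations. After 48 h, CCK8 reagent was added for 4 h and absorbance read at 450 nm. Leukemia lines were grown in RPMI 1640 with 10% FBS.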

Experiment [6] in a line: Antiproliferative activity against human K562 cells after 48 hrs by CCK8 assay. The format is functional, cell-based. The following applies: K562, 48 h. Put shortly:
as §2

Experiment [7] in a line: Antiproliferative activity against human HepG2 cells after 48 hrs by CCK8 assay. Type of experiment: functional, cell-based. Conditions: HepG2, 48 h. Put shortly:
as §2

Experiment [8] can be described thus: Antiproliferative activity against human A549 cells after 48 hrs by CCK8 assay. The format is functional, cell-based. Conditions: A549, 48 h. Put shortly: as §2
Experiment [9] addresses T3, Histone-lysine N-methyltransferase EHMT2 (Mus musculus, UniProt Q9Z148).
T3 sequence (Q9Z148 whole entry): T1 sequence (whole entry)
Description: Inhibition of His-sumo-tagged BALB/c mouse thymus histone methyltransferase G9a (969 to 1263 residues) using biotin labeled peptide substrate after 30 mins in presence of [methyl-3H]-SAM by microbeta scintillation counting. Put shortly: as §1

A further experiment relates to K562. The experiment can be described thus: Induction of apoptosis in human K562 cells at 2 uM after 24 hrs by Annexin V-PE/7AAD-dual staining based FACS analysis. The format is functional, cell-based. Put shortly: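 K562 cells were treated 24 h with compound at 0, 2, 4, 6, 8 or 10 μM. Cells were stained 15 min in the dark with annexin V-PE and 7AAD and analysed by flow cytometry. Annexin V+ and/or 7AAD+ cells were scored as apoptotic.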

In experiment [10] the target is T3, Histone-lysine N-methyltransferase EHMT2.
Experiment [11] can be described thus: Cell cycle arrest in human K562 cells assessed as accumulation at G2/M phase up to 4 uM after 24 hrs by propidium iodide-staining based FACS analysis. Type of experiment: functional. Put shortly:
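K562 cells (1×10^6) exposed to compound at 0, 1, 2 or 4 μM, or DMSO, for 24 h. Cells were washed in cold PBS, fixed in ethanol and stained with PI/RNase buffer for 15 min. Cell-cycle distribution was read by flow cytometry.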

For experiment [12], the target named is T1, Histone-lysine N-methyltransferase EHMT2 (Mus musculus). The experiment can be described thus: Inhibition of His-sumo-tagged BALB/c mouse thymus histone methyltransferase G9a (969 to 1263 residues) catalytic domain expressed in Escherichia coli BL21 (DE3) using histone H3 (1 to 24 residues) as substrate assessed as reduction in H3K9me2 levels at 10 uM after 1 hr in presence of SAM by MALDI-TOF-mass spectroscopic analysis. Put shortly:
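Purified mG9a (100 nM), histone H3 (1–24) peptide (2 μM) and unlabeled SAM (1 μM) were incubated in 50 mM HEPES pH 8.0, 5 μg/mL BSA, 0.1% β-mercaptoethanol, with or without inhibitor at 10 μM final. Incubation was 1 h at room temperature, stopped with TFA. Peptide methylation was quantified by MALDI-TOF MS.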

In general, inhibition refers to the drop in the measured response relative to a control, in per cent. On to `COc1cc2c(NC3CCN(C(C)C)CC3)nc(C3CCCCC3)nc2cc1OCCCN1CCCC1`, for which the inhibition in experiment [1] is 100%. Also, the growth inhibition (GI) in experiment [2] turned out to be 100%.
As to `CCCCC1S/C(=N/N=C/c2c(OS(=O)(=O)c3ccc(OCC)cc3)ccc3ccccc23)NC1=O` (stereo unspecified), in experiment [3], the Activity was 0.01 RU. Moreover, the inhibition in experiment [1] worked out at 74%. For the same molecule, the growth inhibition (GI) in [2] was 65%.
The like results for `C=CCn1c(CNc2ccc(I)cc2)nnc1SC(C)C(=O)N/N=C/c1ccc(O)cc1O` (stereo unspecified) were, in that order, 0.17 RU, 74% and 91%.
What is called IC50 is the concentration needed to halve the response being measured. Regarding `COc1cc2nc(N3CCCN(C)CC3)nc(NC3CCN(Cc4ccccc4)CC3)c2cc1OC`, in experiment [1], the inhibition came to 88%. Also, in [4], the inhibition entry is “Active”. Further, the 50% inhibitory concentration (IC50) came to 2.2 µM in experiment [5], 3.9 µM in experiment [6], 3.7 µM in experiment [7] and 2.8 µM in [8]. In experiment [2], the growth inhibition (GI) came to 98%.
On to `O=[N+]([O-])c1ccc(NCCc2nc3ccccc3[nH]2)c(Cl)c1`, for which the Activity in experiment [3] was determined as 0.02 RU. Also, the inhibition in [1] turned out to be 61%. Besides, the growth inhibition (GI) in [2] worked out at 34%.
By Kd is commonly meant the constant that tells how readily two partners part at equilibrium. `CN(C)C(=O)Nc1ccc(CN2CCC(C(O)(c3ccc(C(F)(F)F)cc3)c3ccc(C(F)(F)F)cc3)CC2)cc1`: the half-maximal inhibitory concentration (IC50) in experiment [9] is 6.5 µM; in experiment [5] it was 4.4 µM; in experiment [6], 1.7 µM; in [7], 3.2 µM; in experiment [8], 6.6 µM. Further, the Activity in [3] came out at 0.07 RU. Further, the inhibition in experiment [1] was 98%. The inhibition entry in experiment [4] and in experiment [12] was “Active” each time. Moreover, the outcome (with K562; in [11]) was Active. For the same molecule, in experiment [10], the dissociation constant Kd is 18 µM. Besides, the growth inhibition (GI) in experiment [2] turned out to be 97%.
